Experimental findings from PubChem BioAssay are described below.

Values without a mark were called inactive. Results filed as inconclusive are left out. Active and inactive are the calls of the source.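 Rule for the calls, unless noted: active = inhibition over a set limit, the all-compound mean plus 3 SD, in both replicate runs; inconclusive = over that limit in just one replicate run; inactive = at or under that limit in both runs.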

A short description of test [1]: OD615 S. cerevisiae growth inhibition, permissive medium, pilot counter-assay, permissive growth control for S. cerevisiae lifespan shortening project (AID 705;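 active = growth inhibition above 25% in both replicates, a cutoff set 3 SD above the mean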). The conditions noted are these: OD615, 24 h, at 10 µM, active compounds read high. The essentials: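 assay system = Saccharomyces cerevisiae strain carrying genetically modified DeaD replicative-lifespan system | technique = absorbance (optical density) at 615 nm | buffer or medium = permissive raffinose/galactose medium | timing = cells pre-grown 4 h, then 24 h compound exposure, 30 °C humidified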

Test [2] in a line: Restrictive medium S. cerevisiae growth inhibition, OD615, pilot screen of yeast lifespan reduction project, restrictive growth control (AID 706;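 active = growth inhibition above a set limit, 3 SD over mean compound inhibition, in both replicates, cut at about 43% in these data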;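 note: modified DeaD lifespan yeast strain shifted to restrictive glucose medium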). The conditions noted are these: OD615, 48 h, at 10 µM, active compounds read high. The essentials:
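System: modified S. cerevisiae. Buffer or medium: CSMM-D glucose medium. Incubation: 4 h pre-growth plus 48 h compound exposure, 30 °C. Detection: absorbance (optical density) measured at 615 nm.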

Test [3] in a line: viability gain of MRP-1-high H69AR cells under doxorubicin, pilot screen, MRP-1 activator project, CellTiter-Glo, duplicate (AID 807;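 active = viability increase at or above a cutoff of the median across tested compounds plus 3 SD, cut at about 8.5% in these data, passing the limit was not always enough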;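 note: compound pretreatment 18-22 h then 72 h combined with doxorubicin; 0% = doxorubicin alone and 100% = vehicle without doxorubicin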). The conditions noted are these: H69AR viability with doxorubicin, CellTiter-Glo luminescence; at 10 µM; active compounds read high. For orientation: In ATP-based viability assays light output follows the ATP content of the culture.
The nature of test [4]: growth suppression of beta-catenin knockout HCT116, pilot screen, human colon tumor cells (AID 823;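 active = cell viability at or below a set limit in both duplicate runs, the limit being the all-compound median minus 4 SD, cut at about 23% in these data, passing the limit was not always enough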;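 note: 0% = wells killed by 20 µM Hyamine and 100% = untreated DMSO cell wells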). The conditions noted are these: CellTiter-Glo, 60 h, at 10 µM, active compounds read low.
Test [5] is described as follows: growth suppression of PTEN-deleted HCT116, pilot screen, cell-based, HCT116 clonal line, CellTiter-Glo (AID 824;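 active = viability at or below 27.92% in each of two runs, the all-compound median minus 4 SD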;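 note: 0% = 20 µM Hyamine control and 100% = vehicle cell control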). The conditions noted are these: 60 h, at 10 µM, active compounds read low.
Test [6] can be described thus: inhibitors of the yeast RAM network, pilot screen, dse1pr::URA3 reporter, 5-FOA selection (AID 869).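 Note: 0% = DMSO wells with no growth and 100% = 10 µM 1-NA-PP1 with full growth; RAM network block rescues cells from 5-FOA so hits raise OD615 growth.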 The conditions noted are these: S. cerevisiae dse1pr::URA3 5-FOA growth, OD615, 2 d; at 10 µM; active compounds read high; strain carries analog-sensitive mutant Cbk1 kinase.
The nature of test [7]: RAM signaling pathway blockade in yeast – S. cerevisiae, Pdr1DBD-CYC8 efflux-inhibited sensitized strain, primary screen (AID 1298;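 active = RAM network inhibition above 8.4% in each of two replicates, 3 SD over the compound average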;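 note: 0% = DMSO untreated cells without growth and 100% = 10 µM 1-NA-PP1 full growth; higher means more yeast growth rescued from 5-FOA killing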). As to conditions: S. cerevisiae cbk1-as DSE1-URA3 strain, 5-FOA growth OD615, 2 d; at 50 µM; active compounds read high.

Broadly, the viability is a read-out of living cells in per cent, often relative to untreated cells. As usually defined, the inhibition is the drop in the measured response relative to a control, in per cent. With `Cn1c(=NC(=O)C2CC2)sc2cc(F)cc(F)c21`, the growth inhibition in test [1] is -0.79%; in test [2] it was 8.89%. For the same compound, the viability increase in test [3] was -4.58%. Besides, the figures for the viability in test [4] and in test [5] were 91.3% and 92.6%, respectively. Further, the inhibition in test [6] was 1.81%. The RAM network inhibition in test [7] is 7.52%.

Regarding `Cn1c(=NC(=O)c2ccco2)sc2cccc(F)c21`, the values for the growth inhibition in test [1] and in test [2] were -12.6% and -1.11%, respectively. In test [3], the viability increase was -7.04%. Also, the viability is 80.9% in test [4] and 78.4% in test [5]. Besides, in test [6], the inhibition was 2.1%. Further, the RAM network inhibition in test [7] is 6.79%.

As to `O=C(O)CC(NC(=O)OCc1ccccc1)c1ccccc1` (stereo not given), the growth inhibition in test [1] was 2.56%; in test [2], -5.79%. Also, the viability increase in test [3] was -1.78%. In addition, the viability is 91.7% in test [4] and 96.5% in test [5]. Also, the inhibition in test [6] is 1.17%. In addition, the RAM network inhibition in test [7] is -0.33%.

In the case of `O=C(CN1C(=O)CCC1=O)Nc1nc2c(F)cc(F)cc2s1`, the figures for the growth inhibition in test [1] and in test [2] were -23% and -18.8%, respectively. Besides, the viability increase in test [3] was -0.91%. The viability in test [4] was 99.4%; in test [5], 92.5%. Besides, the inhibition in test [6] was 1.6%. The RAM network inhibition in test [7] was 1.49%.

In the case of `O=C(O)CN1C(=O)C2C3C=CC(C3)C2C1=O` (stereo not given), the growth inhibition in test [1] was -14.3%; in test [2] it was -14.5%. Moreover, in test [3], the viability increase was 0.28%. Moreover, the viability is 102% in test [4] and 88% in test [5]. In addition, the inhibition in test [6] was 1.61%. Moreover, in test [7], the RAM network inhibition is 2.2%.

In the case of `O=C(NCc1cccnc1)NC1(C(F)(F)F)Oc2ccc(Cl)cc2O1` (stereo not given), the values for the growth inhibition in test [1] and in test [2] were -2.96% and -8.97%, respectively. Also, the viability increase in test [3] is -6.19%. Moreover, the results for the viability in test [4] and in test [5] were 52.6% and 58.7%, respectively. Moreover, the inhibition in test [6] is 0.4%. Further, the RAM network inhibition in test [7] was 0.63%.

As for `CCCN(CCC)C(=O)CCS(=O)(=O)c1cccc2nsnc12`, the results for the growth inhibition in test [1] and in test [2] were -9.5% and -18.6%, respectively. Moreover, the viability increase in test [3] was -1.95%. The viability in test [4] is 96.3%; in test [5], 98.2%. In test [6], the inhibition was 1.15%. In addition, the RAM network inhibition in test [7] was 2.25%.

Regarding `CSc1nnc2n(-c3ccc(C)cc3)c(=O)c3c4c(sc3n12)COC(C(C)C)C4` (stereo not given), the growth inhibition in test [1] was -18.2%; in test [2], -3.12%. Moreover, in test [3], the viability increase was -4.07%. The viability was 37.3% in test [4] and 31.6% in test [5]. Besides, the inhibition in test [6] is -0.285%. Moreover, the RAM network inhibition in test [7] is 7.91%.

As to `O=C(CSc1nc2c(c(=O)n1-c1ccc(F)cc1)SCC2)NCc1ccco1`, the growth inhibition in test [1] was 8.53%; in test [2], 14.1%. In addition, in test [3], the viability increase was -2.1%. In addition, the viability is 102% in test [4] and 103% in test [5]. Moreover, the inhibition in test [6] was 1.21%. For the same compound, the RAM network inhibition in test [7] is 7.3%.

On to `CCOC(=O)c1sc(NC(=O)COC(=O)c2ccco2)nc1C`, for which the growth inhibition in test [1] is 4.37%; in test [2], -12.7%. For the same compound, the viability increase in test [3] was -6.43%. Moreover, the viability is 87.7% in test [4] and 89.6% in test [5]. Moreover, the inhibition in test [6] is 1.39%. In test [7], the RAM network inhibition is 4.87%.

In the case of `Cc1occc1C(=O)NCc1cccs1`, the growth inhibition in test [1] was -6.07%; in test [2], -2.95%. Also, in test [3], the viability increase was -1.27%. The viability is 91% in test [4] and 95.9% in test [5]. Further, the inhibition in test [6] was 0.455%. The RAM network inhibition in test [7] is -0.16%.

Take `Cc1noc(NS(=O)(=O)c2ccc(NC(=O)CSc3ncccn3)cc2)c1C`: the growth inhibition in test [1] was -3.47%; in test [2], -2.18%. In addition, in test [3], the viability increase is -0.58%. Besides, the viability in test [4] is 109%; in test [5], 95.2%. For the same compound, the inhibition in test [6] was 0.615%. Further, in test [7], the RAM network inhibition is 1.94%.

As for `CCOc1ccc2nc(NC(=O)c3ccoc3C)sc2c1`, the results for the growth inhibition in test [1] and in test [2] were 1.53% and -12.2%, respectively. The viability increase in test [3] was -6.35%. In addition, the viability is 19.1% (active) in test [4] and 17.1% (active) in test [5]. Further, in test [6], the inhibition is 1.03%. In test [7], the RAM network inhibition is 2.4%.

For `O=C(NC1CC1)c1ccc(CSCc2cccc(F)c2)o1`, the growth inhibition in test [1] was 3.53%; in test [2] it was 3.37%. The viability increase in test [3] is -2.78%. Besides, the results for the viability in test [4] and in test [5] were 82.3% and 86.3%, respectively. Further, the inhibition in test [6] was 1.08%. Also, in test [7], the RAM network inhibition is 4.29%.

Regarding `O=C(Oc1cccnc1)c1cccc(Cl)c1`, the values for the growth inhibition in test [1] and in test [2] were 6.51% and 20.1%, respectively. The viability increase in test [3] was -0.55%. The viability was 101% in test [4] and 97.5% in test [5]. For the same compound, the inhibition in test [6] was 0.79%. In test [7], the RAM network inhibition was -2.15%.

As for `N#CCC(=O)Nc1ccccc1C(=O)O`, the growth inhibition is -4.9% in test [1] and 0.025% in test [2]. Further, in test [3], the viability increase is -2.8%. Besides, the viability in test [4] is 94.8%; in test [5], 97%. Moreover, the inhibition in test [6] is 0.695%. Besides, in test [7], the RAM network inhibition is -0.92%.

As to `O=C(CC1NC(=O)NC1=O)NC1(C(=O)NC2CCCCC2)CCCCC1` (stereo not given), the growth inhibition is -9.09% in test [1] and 5.08% in test [2]. Further, in test [3], the viability increase was 0.88%. The results for the viability in test [4] and in test [5] were 99.3% and 102%, respectively. The inhibition in test [6] was 1.18%. Besides, in test [7], the RAM network inhibition is -0.62%.

Regarding `CC(C)CCSc1nnc(Cn2c(=O)sc3ccccc32)n1C`, the figures for the growth inhibition in test [1] and in test [2] were -10.3% and 2.02%, respectively. Further, in test [3], the viability increase was 0.27%. Further, the viability in test [4] was 79.8%; in test [5], 83.5%. Also, in test [6], the inhibition was 1.08%. Besides, the RAM network inhibition in test [7] was 4.4%.

Regarding `C=CCSC1=C(C#N)C(c2ccc(C(C)C)cc2)CC(=O)N1` (stereo not given), the growth inhibition in test [1] is -11.6%; in test [2], 8.41%. Besides, the viability increase in test [3] is -1.41%. Further, the viability was 92.2% in test [4] and 96.3% in test [5]. Besides, the inhibition in test [6] was 0.04%. Moreover, the RAM network inhibition in test [7] is 5.66%.

Consider `CC1CCc2nn(CC(=O)NCCC3=CCCCC3)cc2C1` (stereo not given), for which the growth inhibition in test [1] was 4.45%; in test [2] it was -4.16%. In addition, in test [3], the viability increase is -1.4%. Besides, the results for the viability in test [4] and in test [5] were 101% and 94.5%, respectively. The inhibition in test [6] was 0.595%. The RAM network inhibition in test [7] was 0.3%.

Turning to `O=P(O)(CN1CCCCC1)C1CCCCC1O` (stereo not given), the growth inhibition in test [1] was -11.2%; in test [2], -3.29%. For the same compound, the viability increase in test [3] is -1.71%. The viability in test [4] was 105%; in test [5] it was 104%. Moreover, in test [6], the inhibition was 0.06%. Moreover, in test [7], the RAM network inhibition is 1.57%.

On to `COc1ccc(S(=O)(=O)N2CCC(C(N)=O)CC2)cc1`, for which the growth inhibition in test [1] is 6.47%; in test [2], -3.14%. Further, the viability increase in test [3] is 0.89%. Besides, the values for the viability in test [4] and in test [5] were 106% and 102%, respectively. For the same compound, the inhibition in test [6] was 3.44%. Besides, the RAM network inhibition in test [7] was 4.25%.

Regarding `CCCC(=O)N=c1sc2cccc(F)c2n1C`, the growth inhibition in test [1] was -9.43%; in test [2] it was -11.1%. Also, the viability increase in test [3] was -2.75%. The results for the viability in test [4] and in test [5] were 99% and 93.2%, respectively. Also, in test [6], the inhibition is 0.795%. Further, the RAM network inhibition in test [7] is 5.05%.

Regarding `CCN1CCCC1CNC(=O)Cn1cc2c(n1)CCC(C)C2` (stereo not given), the growth inhibition is -3.58% in test [1] and 0.66% in test [2]. Besides, the viability increase in test [3] was -1.37%. The viability in test [4] is 91.7%; in test [5] it was 100%. Further, in test [6], the inhibition is 0.72%. For the same compound, the RAM network inhibition in test [7] is 1.7%.

As for `COc1cc(NC(=O)C2CCCN2S(=O)(=O)c2ccc3c(c2)CCC(=O)N3)cc(OC)c1` (stereo not given), the growth inhibition in test [1] was -15.3%; in test [2], -5.1%. Besides, in test [3], the viability increase is -1.09%. The viability in test [4] is 97.7%; in test [5], 105%. Also, in test [6], the inhibition is 1.09%. In addition, in test [7], the RAM network inhibition is 1.33%.
